Where “and” joins values, the source holds several entries; their conditions need not be identical. Identical values can stand only once. Like-named read-outs stand apart in the source and are kept apart here.
Columns and labels:
[1] = system: formate dehydrogenase (FDH); details: azide anion with FDH; cited from earlier work
[2] = target: T1, Formate dehydrogenase (FDH) (Candida boidinii, UniProt O13437); assay: ITC binding of azo-NAD^+ to formate dehydrogenase; details: Kd (Binary), FDH binary complex, pH 7.5
T1 sequence (O13437 1-364): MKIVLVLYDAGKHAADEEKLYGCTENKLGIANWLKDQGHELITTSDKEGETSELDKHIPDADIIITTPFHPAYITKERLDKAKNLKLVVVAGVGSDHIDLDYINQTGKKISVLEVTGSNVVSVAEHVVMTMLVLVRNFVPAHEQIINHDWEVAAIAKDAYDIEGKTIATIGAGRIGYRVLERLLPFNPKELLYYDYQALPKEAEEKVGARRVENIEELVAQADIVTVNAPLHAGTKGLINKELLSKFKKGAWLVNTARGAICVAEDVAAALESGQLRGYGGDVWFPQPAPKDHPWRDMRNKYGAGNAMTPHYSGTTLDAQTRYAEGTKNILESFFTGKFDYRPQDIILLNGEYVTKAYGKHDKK
Summary of the method: (§1)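 Isothermal titration calorimetry at pH 7.5 with commercial enzymes: Candida boidinii FDH and porcine heart mitochondrial MDH. Titrations of azo-NAD+ with enzyme; for the MDH ternary complex, malate is present. Heats of dilution subtracted from raw heats. Integrated heats fitted to a single-site binding model to give Kd.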

[3] = target: T2, Malate dehydrogenase (MDH) (Sus scrofa, UniProt P00346); assay: ITC binding of azo-NAD^+ to malate dehydrogenase; type: Porcine heart mitochondria (sus scrofa); details: pH 7.5
T2 sequence (P00346 25-338): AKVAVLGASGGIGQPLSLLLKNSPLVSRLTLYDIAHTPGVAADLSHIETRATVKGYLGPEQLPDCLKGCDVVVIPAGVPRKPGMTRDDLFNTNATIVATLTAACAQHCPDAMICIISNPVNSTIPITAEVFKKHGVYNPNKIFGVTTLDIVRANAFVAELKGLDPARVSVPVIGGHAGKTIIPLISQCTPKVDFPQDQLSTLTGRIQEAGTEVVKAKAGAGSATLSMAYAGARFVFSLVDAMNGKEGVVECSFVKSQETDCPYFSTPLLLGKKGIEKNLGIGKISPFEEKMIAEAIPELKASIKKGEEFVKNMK
Summary of the method: as §1

[4] = target: Glucose dehydrogenase (GDH); assay: Fluorescence titration; type: binding, Bacillus megaterium; details: read-out: Kd (Binary); GDH binary complex; fluorescence experiments; pH 7.5
[5] = target: T1, Formate dehydrogenase (FDH); assay: Enzymatic reaction assay, initial rates; type: biochemical
[6] = target: T2, Malate dehydrogenase (MDH); assay: Enzymatic reaction assay, competitive inhibition, initial rates; type: biochemical, Porcine heart mitochondria (sus scrofa)
[7] = system: Glucose dehydrogenase (GDH); assay: Enzymatic reaction assay, initial rates; type: biochemical, Bacillus megaterium
Summary of the method: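 Commercial Bacillus megaterium GDH in a 1 mL UV cuvette with 0.1 M phosphate buffer, pH 7.5, and azo-NAD+ as coenzyme. Initial rates taken over 2 min from the absorbance rise at 340 nm (azo-NADH). Km and kcat obtained by fitting rates against azo-NAD+ concentration to the Michaelis–Menten equation, with Vmax = [E]·kcat.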

[8] = Stability in phosphate buffer by UV absorbance ratio 260/303 nm; type: physicochemical; details: phosphate buffer pH 7.5, 24 hrs, 25 °C
[9] = Solubility of the solid analog; type: physicochemical; details: phosphate buffer and methanol at room temperature
[10] = target: T1, Formate dehydrogenase (FDH); details: native NAD^+, cited from earlier work
[11] = target: T2, Malate dehydrogenase (MDH); details: native NAD^+, 37; cited from earlier work
[12] = system: Glucose dehydrogenase (GDH); details: native NAD^+; cited from earlier work
[13] = substrate: [N-]=[N+]=Nc1ccc[n+]([C@@H]2O[C@H](COP(=O)([O-])OP(=O)(O)OC[C@H]3O[C@@H](n4cnc5c(N)ncnc54)[C@H](O)[C@@H]3O)[C@@H](O)[C@H]2O)c1; assay: Enzymatic reaction assay, initial rates; type: biochemical, Candida boidinii; details: other: FDH, azo-NAD^+ as substrate, 0.1 M phosphate buffer pH 7.5
[14] = azo-NAD^+ as substrate, 0.1 M phosphate buffer pH 7.5

For `[N-]=[N+]=[N-]` [azide anion], the binding constant [1] is given as “nanomolar”.

With `[N-]=[N+]=Nc1ccc[n+]([C@@H]2O[C@H](COP(=O)([O-])OP(=O)(O)OC[C@H]3O[C@@H](n4cnc5c(N)ncnc54)[C@H](O)[C@@H]3O)[C@@H](O)[C@H]2O)c1` [azo-NAD^+] the Kd [2] was 63 µM, the Kd ([3]; Kd (Binary), MDH binary complex) was 152 µM and the Kd ([3]; Kd (Ternary), MDH ternary complex with substrate malate) was 70 µM. The Kd [4] was 300 µM, the “behaviour as substrate or inhibitor” value [5] was “substrate” and the Ki [6] was 83 µM. The “behaviour as substrate or inhibitor” value ([6]; MDH) was “competitive inhibitor”, the “behaviour as substrate or inhibitor” value [7] was “substrate” and the Km [7, 14] was 72 µM. For the same molecule, the kcat [7, 14] was 344 s⁻¹, the “stability (ratio of UV absorbance 260 nm/303 nm unchanged)” value [8] was “stable” and the solubility [9] was “soluble”.

In the case of `NC(=O)c1ccc[n+]([C@@H]2O[C@H](COP(=O)([O-])OP(=O)(O)OC[C@H]3O[C@@H](n4cnc5c(N)ncnc54)[C@H](O)[C@@H]3O)[C@@H](O)[C@H]2O)c1` [NAD^+, nicotinamide adenine dinucleotide], the kcat ([6]; MDH, native NAD^+, no reference given) is given as 45 s⁻¹, the “kcat (turnover number)” value ([10]; Candida Boidinii FDH) is given as 3.7 s^−1 and 3.7 ^c s^−1 and the Km ([10]; FDH) is given as 90 µM. For the same molecule, the Km [11] was 140 µM, the Km [12] was 370 µM and the kcat [12] was 390 ^d s^−1.

B1: Formate dehydrogenase (FDH) ([Candida] boidinii) (protein)
chain: MKIVLVLYDAGKHAADEEKLYGCTENKLGIANWLKDQGHELITTSDKEGETSELDKHIPDADIIITTPFHPAYITKERLDKAKNLKLVVVAGVGSDHIDLDYINQTGKKISVLEVTGSNVVSVAEHVVMTMLVLVRNFVPAHEQIINHDWEVAAIAKDAYDIEGKTIATIGAGRIGYRVLERLLPFNPKELLYYDYQALPKEAEEKVGARRVENIEELVAQADIVTVNAPLHAGTKGLINKELLSKFKKGAWLVNTARGAICVAEDVAAALESGQLRGYGGDVWFPQPAPKDHPWRDMRNKYGAGNAMTPHYSGTTLDAQTRYAEGTKNILESFFTGKFDYRPQDIILLNGEYVTKAYGKHDKK
Work on B1 yielded a Km [13] of 378 µM and a kcat [13] of 7.5 s⁻¹.

From PMC2963086 (Analytical biochemistry, 2010)
